Experimental findings from ChEMBL document CHEMBL4373727, “Thienopyrimidinone Derivatives That Inhibit Bacterial tRNA (Guanine37-N1)-Methyltransferase (TrmD) by Restructuring the Active Site with a Tyrosine-Flipping Mechanism” (J Med Chem, 2019) are described below.

The structures appear in SMILES notation. pIC50: −log10 of the molar value. In brackets after ≈: the same amount, converted by molar mass. Activity calls are given as the source filed them. The rule behind the calls is not given here.

Usually MIC50 stands for an inhibitory concentration at the 50% level, which refers to growth in some studies and to a panel of isolates in others. One may read the MIC90 as an inhibitory concentration at the 90% level, which refers to growth in some studies and to a panel of isolates in others. One may read the pIC50 as the negative decadic logarithm of the IC50, by convention in mol/L. What is called ΔTm is the change in melting temperature against a reference sample.

Assay [1] deals with Salmonella enteritidis. The experiment in a line: Antibacterial activity against Salmonella enteritidis ATCC 13076 incubated for 24 hrs by serial broth microdilution method. Type of assay: functional. The conditions noted are these: Salmonella enterica subsp. enterica serovar Enteritidis. Put shortly:
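Log-phase cultures from four colonies grown overnight at 37 °C, inoculated at ~5×10^5 cells/mL in cation-adjusted Mueller–Hinton broth with serially diluted compound. Grown 24 h at 37 °C, then OD600 read. MIC50/MIC90 are the concentrations giving 50%/90% growth inhibition relative to drug-free controls. Two independent experiments in duplicate.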
(Broth dilution looks for growth in wells or tubes with falling amounts of substance.)

A further assay has as its system Enterococcus faecalis. The experiment in a line: Antibacterial activity against Enterococcus faecalis ATCC 51299 incubated for 24 hrs by serial broth microdilution method. It is filed as functional, organism-based. The procedure, abridged: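 Broth microdilution in brain heart infusion broth, ~5×10^5 cells/mL log-phase inoculum, serial compound dilutions, 24 h at 37 °C, OD600 read-out. MIC50/MIC90 are the concentrations giving 50%/90% growth inhibition relative to drug-free controls. Two independent experiments in duplicate.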

The subject of assay [2] is Mycolicibacterium smegmatis. The assay is described as follows: Bactericidal activity against Mycolicibacterium smegmatis MC2 155 assessed as reduction in CFU at 1 to 4 times MIC90 incubated for 24 hrs. It is filed as functional. The conditions noted are these: MC2 155, 24 h, read-out: MBC99.9.
The subject of assay [3] is Mycobacterium tuberculosis. The experiment in a line: Bactericidal activity against Mycobacterium tuberculosis H37Rv assessed as reduction in CFU at 1 to 4 times MIC90 incubated for 7 days. Type of assay: functional. Particulars: 168 h, read-out: MBC99.9. The procedure, abridged: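 Then plated on complete 7H10 agar for CFU. Inoculum plated at time zero. MBC99.9 is a 1000-fold CFU reduction versus the time-zero inoculum.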

The subject of a further assay is Staphylococcus aureus. The experiment in a line: Antibacterial activity against methicillin-resistant Staphylococcus aureus ATCC 43300 incubated for 24 hrs by serial broth microdilution method. It is filed as functional. Particulars: ATCC 43300, 24 h. The procedure, abridged:
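Growth read by OD600. MRSA in cation-adjusted Mueller–Hinton broth, M. smegmatis in complete 7H9. MIC50 and MIC90 are 50% and 90% growth inhibition versus drug-free controls. Two independent experiments, each in duplicate.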

For assay [4], the system named is Salmonella enteritidis. The assay is described as follows: Bactericidal activity against Salmonella enteritidis ATCC 13076 assessed as reduction in CFU at 1 to 4 times MIC90 incubated for 24 hrs. Type of assay: functional. Particulars: Salmonella enterica subsp. enterica serovar Enteritidis.
The next assay deals with Streptococcus pneumoniae. The assay is described as follows: Bactericidal activity against Streptococcus pneumoniae ATCC 49619 assessed as reduction in CFU at 1 to 4 times MIC90 incubated for 24 hrs. It is filed as functional. Particulars: ATCC 49619, 24 h, read-out: MBC99.9.
Assay [5] deals with T1, tRNA (guanine-N(1)-)-methyltransferase (Pseudomonas aeruginosa (strain ATCC 15692 / DSM 22644 / CIP 104116 / JCM14847 / LMG 12228 / 1C / PRS 101 / PAO1)) (UniProt Q9HXQ1).
T1 sequence (whole entry): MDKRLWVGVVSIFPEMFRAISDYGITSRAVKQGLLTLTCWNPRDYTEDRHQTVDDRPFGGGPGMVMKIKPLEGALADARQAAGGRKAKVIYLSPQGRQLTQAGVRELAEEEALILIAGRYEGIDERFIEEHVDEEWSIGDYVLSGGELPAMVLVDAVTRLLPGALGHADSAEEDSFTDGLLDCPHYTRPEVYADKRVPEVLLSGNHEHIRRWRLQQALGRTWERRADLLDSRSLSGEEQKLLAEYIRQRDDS
The experiment in a line: Inhibition of Pseudomonas aeruginosa tRNA (guanine(37)-N1)-methyltransferase (Leu5 to Asp25 residues) expressed in Escherichia coli BL21 (DE3) Rosetta T1R cells assessed as reduction in S-adenosyl-L-homocysteine production preincubated for 30 mins followed by 1.5 to 15 uM of tRNALeu(CAG) substrate and SAM addition and measured after 60 mins by MTase-Glo assay.

The target in assay [6] is T2, tRNA (guanine-N(1)-)-methyltransferase (Mycobacterium tuberculosis (strain ATCC 25618 / H37Rv)) (UniProt P9WFY7).
T2 sequence (whole entry): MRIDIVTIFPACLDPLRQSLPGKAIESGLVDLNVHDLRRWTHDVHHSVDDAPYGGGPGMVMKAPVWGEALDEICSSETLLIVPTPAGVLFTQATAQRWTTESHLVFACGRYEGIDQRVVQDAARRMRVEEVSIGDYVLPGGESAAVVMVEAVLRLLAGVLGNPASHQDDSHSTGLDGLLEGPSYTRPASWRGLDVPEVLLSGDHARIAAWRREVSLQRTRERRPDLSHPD
The experiment in a line: Binding affinity to full length Mycobacterium tuberculosis tRNA (guanine(37)-N1)-methyltransferase expressed in Escherichia coli BL21 (DE3) assessed as dissociation rate constant by surface plasmon resonance assay. Put shortly:
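SPR at 25 °C. His-tagged TrmD (50 μg/mL) captured on an anti-His antibody surface (about 2200 RU), with a blank reference cell. Buffer: 50 mM Tris-HCl pH 8, 150 mM NaCl, 1 mM MgCl2, 1 mM DTT, 0.05% Tween-20. Analyte in 2-fold dilutions, injected lowest to highest at 30 μL/min, 30 s contact, 240 s dissociation. KD from steady-state affinity fit.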

The target of assay [7] is T3, tRNA (guanine-N(1)-)-methyltransferase (Pseudomonas aeruginosa (strain ATCC 15692 / DSM 22644 / CIP 104116 / JCM14847 / LMG 12228 / 1C / PRS 101 / PAO1), UniProt Q9HXQ1).
T3 sequence (Q9HXQ1 whole entry): T1 sequence (whole entry)
The experiment in a line: Inhibition of Pseudomonas aeruginosa tRNA (guanine(37)-N1)-methyltransferase (Leu5 to Asp25 residues) expressed in Escherichia coli BL21 Rosetta (DE3) assessed as reduction in S-adenosyl-L-homocysteine production preincubated for 15 mins followed by 4.5 uM of tRNALeu(CAG) substrate and SAM addition and measured after 45 mins by MTase-Glo assay. Put shortly:
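tRNA competition: same MTase-Glo assay with 8 nM PaTrmD and 2 μM SAM, 15 min preincubation and 45 min reaction at 37 °C. tRNALeu(CAG) at 1.5, 4.5 or 15 μM. IC50 from dose–response curves, duplicate data points.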

The target in assay [8] is T1, tRNA (guanine-N(1)-)-methyltransferase (Pseudomonas aeruginosa (strain ATCC 15692 / DSM 22644 / CIP 104116 / JCM14847 / LMG 12228 / 1C / PRS 101 / PAO1)). The experiment in a line: Binding affinity to Pseudomonas aeruginosa tRNA (guanine(37)-N1)-methyltransferase (Leu5 to Asp25 residues) expressed in Escherichia coli BL21 (DE3) Rosetta T1R cells assessed as thermal stabilization of protein by measuring change in melting temperature at 0.1 mM by SYPRO orange based thermal shift assay. The procedure, abridged:
(§1)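 Thermal shift: 4 μM TrmD with 5× SYPRO Orange and ligand in 50 mM Tris-HCl pH 8, 150 mM NaCl, 1 mM MgCl2, 1 mM DTT, 0.05% Tween-20. Buffer-only control. Heated from 25 to 95 °C in a real-time PCR instrument, and Tm taken as the unfolding midpoint. Ligand levels: SAH 2 mM, inhibitors 0.1 mM.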

For assay [9], the target named is T2, tRNA (guanine-N(1)-)-methyltransferase (Mycobacterium tuberculosis (strain ATCC 25618 / H37Rv)). The assay is described as follows: Binding affinity to full length Mycobacterium tuberculosis tRNA (guanine(37)-N1)-methyltransferase expressed in Escherichia coli BL21 (DE3) assessed as thermal stabilization of protein by measuring change in melting temperature at 0.1 mM by SYPRO orange based thermal shift assay. Put shortly:
as §1

For the compound `CCCCCCCCCCNCc1ccc(CNC(=O)c2csc3nc[nH]c(=O)c23)cc1`, the MIC50 entry in the assay with Salmonella enteritidis [1] and with Enterococcus faecalis was “inactive” each time. Also, the MIC90 result in the assay on Salmonella enteritidis [1] and with Enterococcus faecalis was “inactive” throughout. Further, the MBC is 36 µM (≈ 16.4 µg/mL) in assay [2], 75 µM (≈ 34.1 µg/mL) in assay [3] and greater than 100 µM with Streptococcus pneumoniae. In the assay on Staphylococcus aureus, this compound showed an MIC50 of 6 µM (≈ 2.73 µg/mL). In the assay on Staphylococcus aureus, this compound showed an MIC90 of 8.5 µM (≈ 3.86 µg/mL). For the same compound, the MBC99.9 entry in the assay on Salmonella enteritidis [4] was “inactive”.

Consider `CCCCCCCCNCc1ccc(CNC(=O)c2csc3nc[nH]c(=O)c23)cc1`, for which the MIC50 result in the assay with Salmonella enteritidis [1] and with Enterococcus faecalis was “inactive” throughout. In addition, the MIC90 entry in the assay with Salmonella enteritidis [1] and with Enterococcus faecalis was “inactive” in each case. For the same compound, the inhibition result in assay [5] was “Dose-dependent effect”. Besides, the Kdiss in [6] amounted to 0.12 s⁻¹. For the same compound, the MBC (in assay [2]; in [3]; with Streptococcus pneumoniae) was greater than 100 µM each time. Also, the pIC50 in [7] was 7.22. For the same compound, in [8], the thermal shift (ΔTm) was determined as 12 °C. Further, in the assay with Staphylococcus aureus, the MIC50 worked out at 31 µM (≈ 13.2 µg/mL). The compound also gave an MIC90 against Staphylococcus aureus of 36 µM (≈ 15.4 µg/mL). Also, the MBC99.9 entry in the assay with Salmonella enteritidis [4] was “inactive”.

As for `NC1CCN(Cc2ccc(CNC(=O)c3csc4nc[nH]c(=O)c34)cc2)CC1`, the values for the ΔTm in assay [9] and in assay [8] were 1 to 13 °C and 4 to 29 °C, respectively. Further, the Kdiss in [6] stood at 0.209 s⁻¹. The pIC50 in assay [7] was 6.48.
